Here are results for seven compounds from ChEMBL document CHEMBL1287789, “4-deoxy-4-fluoro-xyloside derivatives as inhibitors of glycosaminoglycan biosynthesis” (Bioorg Med Chem Lett, 2010).

Each structure is given as a SMILES string. Calls of active or inactive are those of the source. No cut-off for these calls is given here.

For data set [1], the species on record is Bos taurus. Put plainly: Inhibition of glycosaminoglycan biosynthesis in BLMVEC assessed as [3H]glucosamine incorporation at 300 uM after 24 hrs by liquid scintillation counting. It is filed as functional. Put shortly:
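Cells seeded at 2 × 10⁵/well and grown 24 h at 37 °C, then switched to DMEM with 1 mM glucose and 10% dialyzed FBS. Treated 24 h with 300 µM compound (from 30 mM DMSO stock) or DMSO alone, with ³H-glucosamine. Pronase digest overnight at 37 °C; GAGs bound to DEAE-Sepharose, washed at pH 6.0 with 0.1 M NaCl, eluted with 1 M NaCl; eluate radioactivity by scintillation counting.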

For data set [2], the species on record is Bos taurus. Description: Inhibition of glycosaminoglycan biosynthesis in BLMVEC assessed as [3H]-labeled-GAG chains by anion exchange chromatography. It is filed as functional. The settings on record: dose or concentration not given here. Put shortly:
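³H-glucosamine-labelled GAG chains from cells given 300 µM compound or DMSO for 24 h were run on DEAE-HPLC. Elution over 80 min with a 0.2–1 M NaCl linear gradient, monitored by an in-line radiometric detector; heparan sulfate and chondroitin sulfate resolved as separate peaks between 20 and 50 min.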

Data set [3] is described as follows: Cytotoxicity against BLMVEC assessed as cell viability at <=300 uM after 24 hrs by celltiter blue assay. Set-up: species or system Bos taurus. Particulars: cattle. Put shortly:
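Bovine lung microvascular endothelial cells seeded at 2.5 × 10⁴ cells/well in duplicate, Ham's F-12 with 10% FBS. Exposed to DMSO (control) or compound at 0.1, 0.3 and 1.0 mM for 24 h at 37 °C; 3% H₂O₂ as control. CellTiter-Blue added for 2 h, stopped with 3% SDS, fluorescence read at ex 560/em 590 nm.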

On to `O=[N+]([O-])c1ccc(OCc2cn([C@@H]3OC[C@@H](F)[C@H](O)[C@H]3O)nn2)cc1`, for which the inhibition in the data set filed under Bos taurus [1] and in the data set listed under Bos taurus [2] was 80% throughout. Moreover, the Activity entry in data set [3] is recorded as “Non-toxic”.
On to `O[C@@H]1[C@@H](O)[C@@H](n2cc(COc3ccc(F)cc3)nn2)OC[C@H]1F`, for which the inhibition – broadly, the change of the read-out against control, counted positive when it falls – in the data set filed under Bos taurus [1] is “Active”. Further, the Activity entry in data set [3] is given as “Non-toxic”.
`O[C@@H]1[C@@H](O)[C@H](n2cc(COc3ccc(F)cc3)nn2)OC[C@H]1F`: the inhibition entry in the data set listed under Bos taurus [1] is “Active”. In addition, the Activity result in data set [3] is on record as “Non-toxic”.
Consider `O[C@@H]1[C@@H](O)[C@@H](n2cc(COCc3ccc4ccccc4c3)nn2)OC[C@H]1F`, for which, in the data set filed under Bos taurus [1], the inhibition result is “Active”. Besides, in data set [3], the Activity entry was “Non-toxic”.
On the same counts, the results for `O[C@@H]1[C@@H](O)[C@@H](n2cc(-c3ccc4ccccc4c3)nn2)OC[C@H]1F` are “Active” and “Non-toxic”.
As to `O[C@@H]1[C@@H](O)[C@H](n2cc(COCc3ccc4ccccc4c3)nn2)OC[C@H]1F`, the inhibition result in the data set listed under Bos taurus [1] is “inactive”. In data set [3], the Activity result is “Non-toxic”.
`O=[N+]([O-])c1ccc(OCc2cn([C@H]3OC[C@@H](F)[C@H](O)[C@H]3O)nn2)cc1`: the inhibition in the data set listed under Bos taurus [1] and in the data set filed under Bos taurus [2] was 80% each time. The Activity result in data set [3] was “Non-toxic”.
